# IDH1 R132H inh: blocks human IDH1 R132H reductase activity. O75874. diaphorase/resazurin fluorescence, 60 min. inhibition, % at 10 µM. 70,000 tested, 0.18% active. AID 624101; in the data active = inhibition above about 34%; inconclusive = no clear call, values can overlap the other calls; inactive = below about 11%;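 note: 0% = DMSO and 100% = no enzyme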
# GASC1 inh: KDM4C (human) demethylase inhibition; AID 720574; inhibition, % at 12.5 µM; GST-KDM4C 2-372, H3K9me3 peptide, LANCE TR-FRET; 96,000 tested, 0.15% active;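 active = mean replicate inhibition above about 25%, with at least 55% of replicates also reaching it, limit read from the data, passing the limit was not always enough; inconclusive = only one of those two conditions met; inactive = neither condition met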
# Target sequence (Q9H3R0 2-372 limits assumed): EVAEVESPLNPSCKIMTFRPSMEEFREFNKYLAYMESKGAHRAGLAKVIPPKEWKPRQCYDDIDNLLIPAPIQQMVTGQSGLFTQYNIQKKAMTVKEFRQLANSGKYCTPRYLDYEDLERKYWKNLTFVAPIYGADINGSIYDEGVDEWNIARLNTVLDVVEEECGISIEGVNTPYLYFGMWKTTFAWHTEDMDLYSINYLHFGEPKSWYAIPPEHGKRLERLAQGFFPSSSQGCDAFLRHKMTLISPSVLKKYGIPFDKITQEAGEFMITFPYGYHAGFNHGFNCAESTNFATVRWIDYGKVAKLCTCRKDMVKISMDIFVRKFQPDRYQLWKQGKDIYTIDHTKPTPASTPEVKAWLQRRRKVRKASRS
#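 System: N-terminal GST-fused human GASC-1 (KDM4C) fragment, residues 2-372; amount: enzyme final amount 10 nM; incubation: reaction 30 min RT, detection step 1 h RT; medium: HEPES buffer, pH 7.5, plus ascorbate; technique: LANCE TR-FRET, Eu antibody, ULight-streptavidin, EDTA, ex 340 nm, em 618/671 nm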
# T cruzi growth-1: T. cruzi proliferation inhibition | T. cruzi beta-gal in NIH3T3, GalScreen luminescence, 90 h | inhibition, % at 8.34 µM | AID 624255 | 77,000 tested, 5.9% active;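 active = mean inhibition above about 93%, with at least 55% of replicates each passing it, limit read from the data, passing the limit was not always enough; inconclusive = only one of those two conditions holds; inactive = neither condition holds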
# T cruzi growth-2: blocks T. cruzi growth in NIH3T3 host cells. shares compounds with T cruzi growth-1. inhibition, % at 8.35 µM. 5,600 tested, 72% active. T. cruzi beta-gal in NIH3T3, GalScreen luminescence, 90 h. AID 651739;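 active = mean replicate inhibition above about 95% and at least 55% of replicates individually reaching it, limit read from the data; inconclusive = only one of the two criteria is met; inactive = neither criterion is met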
# T cruzi growth-3: blocks T. cruzi growth in NIH3T3 host cells. shares compounds with T cruzi growth-1. T. cruzi beta-gal in NIH3T3, GalScreen luminescence, 90 h. inhibition, % at 2.09 µM. 5,600 tested, 21% active. AID 651740;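 active = mean inhibition above about 95%, with at least 55% of replicates also reaching it, limit read from the data; inconclusive = meets just one of the two conditions; inactive = meets neither condition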;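 note: plate controls were neutral control median for no effect and positive control median for full effect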
# NIH3T3 tox: kills mouse NIH/3T3 fibroblasts; AID 651742; shares compounds with T cruzi growth-1; 5,600 tested, 14% active; NIH/3T3 viability, CellTiter-Glo ATP luminescence, 90 h; cytotoxicity (signal decrease), % at 8.35 µM;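 active = mean signal decrease across replicates above about 35% based on untreated-well scatter, with enough replicates individually passing, limit read from the data; inconclusive = no rule stated though some were filed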;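 note: 0% = median of neutral control wells and 100% = median of positive control wells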
# 3T3 cytotox 2: NIH/3T3 (mouse) viability loss; NIH/3T3 viability, CellTiter-Glo ATP luminescence, 90 h; 5,600 tested, 56% active; shares compounds with T cruzi growth-1; inhibition, % at 24.9 µM; AID 651744;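 active = mean loss of cell viability signal at or above a set limit, and enough replicates individually reaching it; inconclusive = meets only the mean limit or only the replicate share; inactive = meets neither condition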;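 note: 0% = median of neutral control wells and 100% = median of positive control wells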
# * marks the source's active call; other numbers are inactive results; ? = inconclusive; / = no result given. Shown is part of a subset that was picked to be rich in hits.
SMILES,IDH1 R132H inh,GASC1 inh,T cruzi growth-1,T cruzi growth-2,T cruzi growth-3,NIH3T3 tox,3T3 cytotox 2
COc1ccc(S(=O)(=O)N(C)C[C@H]2OCCCC[C@H](C)Oc3ccc(NC(=O)Cc4ccccc4)cc3C(=O)N([C@@H](C)CO)C[C@@H]2C)cc1,/,-4,?,107*,43,-10,-18
COc1cccc(C#Cc2ccc([C@H]3[C@H](C#N)N(C(=O)C4CC4)[C@H]3CO)cc2)c1,/,-4,104*,106*,76,6,42*
O=C(Nc1ccccc1)N1CCCCN2[C@H](CO)[C@H](c3ccc(C#Cc4cccnc4)cc3)[C@@H]2C1,/,-3,85,/,/,/,/
COc1ccc(NC(=O)N2CCCCN3[C@@H](CO)[C@H](c4ccc(C5=CCCC5)cc4)[C@@H]3C2)cc1,/,/,84,/,/,/,/
C[C@@H]1CN([C@H](C)CO)C(=O)Cc2cc(NC(=O)Nc3cccc4ccccc34)ccc2O[C@H]1CN(C)Cc1ccc2c(c1)OCO2,2,0,?,107*,53,22,22
C[C@H]1CCCCO[C@@H](CN(C)C(=O)Nc2ccc(C(F)(F)F)cc2)[C@@H](C)CN([C@@H](C)CO)C(=O)c2cc(NC(=O)Cc3ccccc3)ccc2O1,/,-1,?,107*,111*,11,24*
CCCNC(=O)[C@@H]1[C@@H](CO)[C@@H]2Cn3c(ccc(-c4ccccc4F)c3=O)[C@@H]2N1CCC,/,1,30,/,/,/,/
C[C@@H]1CCCCO[C@@H](CN(C)S(=O)(=O)c2ccc(Cl)cc2)[C@@H](C)CN([C@H](C)CO)C(=O)c2cc(NS(=O)(=O)c3ccc(Cl)cc3)ccc2O1,-1,-1,74,/,/,/,/
O=C(C[C@H]1CC[C@H]2[C@@H](COC[C@@H](O)CN2CCC(F)(F)F)O1)NCC1CCCCC1,/,-1,74,/,/,/,/
COC(=O)[C@@H]1[C@@H](CO)[C@@H]2Cn3c(ccc(-c4ccc(F)cc4)c3=O)[C@@H]2N1C(=O)C1CCC1,/,0,114*,-16,-14,-5,6
CCC(=O)N1CCCCN2[C@H](CO)[C@@H](c3ccc(C#CCOC)cc3)[C@@H]2C1,/,1,100*,1,22,-2,14
O=C(CC1CC1)N1CC[C@@H]2[C@@H](CO)Nc3ccc(-c4ccc(F)cc4)cc3[C@@H]21,/,-1,?,104*,64,18,12
C/C=C/c1cnc2c(c1)C(=O)N([C@@H](C)CO)C[C@H](C)[C@H](CN(C)C(=O)C1CCC1)O2,0,7,71,/,/,/,/
COc1cc(NC(=O)COc2ccc(Cl)cc2C)c(C(=O)O)cc1OC,0,/,/,/,/,/,/
C[C@H](CO)N1C[C@H](C)[C@@H](CN(C)Cc2ccc(Oc3ccccc3)cc2)Oc2c(NC(=O)C3CCCCC3)cccc2C1=O,/,-3,?,104*,89,-28,104*
COCC(=O)N1CCC2(CC1)CN(C(=O)CN1CCOCC1)[C@H](CO)c1c2c2ccc(OC)cc2n1C,/,0,/,/,/,/,/
CC(C)C#Cc1ccc([C@@H]2[C@@H](CO)N3CCCCN(C(=O)NC(C)C)C[C@@H]23)cc1,/,0,77,/,/,/,/
CCNC(=O)[C@@H]1[C@@H](CO)[C@@H]2Cn3c(ccc(-c4ccccc4)c3=O)[C@H]1N2C(=O)C1CC1,/,-1,3,/,/,/,/
CNC[C@H]1Oc2cc(C#CCC3CCCC3)ccc2S(=O)(=O)N([C@@H](C)CO)C[C@@H]1C,0,-2,?,-27,-20,-2,-6
CCC(=O)N1[C@H](CN(CC)C(=O)c2ccc(F)cc2)[C@H](c2ccccc2)[C@@H]1CO,/,-2,-7,/,/,/,/
Cc1ccccc1S(=O)(=O)N1[C@H](C#N)[C@H](c2ccc(C#CC3CCCC3)cc2)[C@@H]1CO,/,0,/,/,/,/,/
COc1cccc(NC(=O)N(C)C[C@@H]2Oc3ncc(C#Cc4ccncc4)cc3C(=O)N([C@H](C)CO)C[C@H]2C)c1,0,-2,/,/,/,/,/
